Test results as given in paper PMC2151622 (The Journal of General Physiology, 2007).
Where a chain is given by its changes, count along the chain named.

Assays:
Format in all cases: cell-based, rabbit
D444A mutant EAAC1 = target: T1, D444A mutant EAAC1 (Oryctolagus cuniculus, UniProt P31597, D444A); test: Blockade of sodium-dependent transient currents; conditions: read-out: IC50 for substrates/blockers of charge movements, Xenopus oocytes, mean ± SEM
T1 sequence (P31597 1-524 D444A): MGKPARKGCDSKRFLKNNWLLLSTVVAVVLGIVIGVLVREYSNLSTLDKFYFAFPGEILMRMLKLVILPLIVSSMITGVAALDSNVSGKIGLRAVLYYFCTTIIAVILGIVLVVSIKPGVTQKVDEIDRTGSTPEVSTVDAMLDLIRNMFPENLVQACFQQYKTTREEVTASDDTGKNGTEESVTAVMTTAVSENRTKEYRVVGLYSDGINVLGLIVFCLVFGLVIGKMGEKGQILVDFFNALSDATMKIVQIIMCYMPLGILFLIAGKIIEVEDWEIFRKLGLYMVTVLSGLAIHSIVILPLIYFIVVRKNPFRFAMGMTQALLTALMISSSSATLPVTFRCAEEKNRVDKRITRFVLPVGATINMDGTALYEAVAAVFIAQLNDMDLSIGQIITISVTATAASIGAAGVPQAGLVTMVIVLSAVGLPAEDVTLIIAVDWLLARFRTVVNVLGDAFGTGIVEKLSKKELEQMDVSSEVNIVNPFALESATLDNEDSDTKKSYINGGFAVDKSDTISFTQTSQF

D444E-EAAC1 [1] = target: T2, D444E-EAAC1 (Oryctolagus cuniculus, UniProt P31597, D444E); test: Blockade of sodium-dependent transient currents; conditions: for Decay time of transient currents blocked: at +80 mV; for IC50: read-out: IC50 for substrates/blockers of charge movements, Xenopus oocytes, mean ± SEM
T2 sequence (P31597 1-524 D444E): T1 sequence (P31597 1-524 D444A) with A444E
Procedure, shortened: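 Oocytes expressing the mutant were voltage clamped in ND96 (pH 7.5, HEPES) and stepped from −25 mV. Transients are buffer current minus buffer-plus-compound current. Charge is the sum of current–time integrals at −100 and +80 mV, normalised to 1 mM L-aspartate or 15 mM succinate, and fitted to a generalized Hill equation. Decay constants come from a first-order exponential fit; mean ± SEM of 3–10 oocytes.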

D444E-EAAC1 [2] = target: T2, D444E-EAAC1; test: Substrate-induced steady-state transport currents in oocytes expressing D444E; conditions: 2 mM L-aspartate, other concentrations not given
WT-EAAC1 [3] = target: T3, WT-EAAC1 (Oryctolagus cuniculus, UniProt P31597); conditions: 2 mM, NaSCN-based buffer
T3 sequence (P31597 1-524): T1 sequence (P31597 1-524 D444A) with A444D
Procedure, shortened: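 Two-electrode voltage clamp of oocytes in buffer with all NaCl replaced by NaSCN, grounded through a 2% agarose/2 M KCl bridge. Compounds were 2 mM; TBOA (10 μM) was added to a stopped bath. Steps from −25 mV to −100…+40 mV. Net steady-state current (with minus without) was normalised to the L-aspartate current at +40 mV; mean ± SEM of 3 oocytes (L-aspartate n = 6).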

D444C-EAAC1 = target: T4, D444C-EAAC1 (Oryctolagus cuniculus, UniProt P31597, D444C); test: Substrate-induced steady-state transport currents in oocytes expressing D444C; conditions: 2 mM L-aspartate (Fig. 1 C), other concentrations not given
T4 sequence (P31597 1-524 D444C): T1 sequence (P31597 1-524 D444A) with A444C

WT-EAAC1 [4] = target: T3, WT-EAAC1; conditions: WT-EAAC1 in HeLa cells; 5 mM unlabeled succinate
D444C mutant EAAC1 = target: T5, D444C mutant EAAC1 (Oryctolagus cuniculus, UniProt P31597, D444C)
T5 sequence (P31597 1-524 D444C): T1 sequence (P31597 1-524 D444A) with A444C

D444E mutant EAAC1 = target: T6, D444E mutant EAAC1 (Oryctolagus cuniculus, UniProt P31597, D444E)
T6 sequence (P31597 1-524 D444E): T1 sequence (P31597 1-524 D444A) with A444E

Structure (SMILES)	IC50 (D444A mutant EAAC1) [µM]	Decay time of transient currents blocked (D444E-EAAC1 [1]; 10 mM compound) [ms]	IC50 (D444E-EAAC1 [1]) [µM]	Induction of steady-state transport currents (D444E-EAAC1 [2])	Effect on the anion conductance (WT-EAAC1 [3])	Suppression of the transient currents (D444E-EAAC1 [1]; 2 mM)	Decay time of transient currents blocked (D444E-EAAC1 [1]; 15 mM succinate) [ms]	Inhibition of the transient currents, concentration dependence (D444E-EAAC1 [1]; up to 15 mM)	Induction of steady-state transport currents (D444C-EAAC1)	Inhibition of D-[3H]-aspartate uptake (WT-EAAC1 [4])	Inhibition of D-[3H]-aspartate uptake (D444C mutant EAAC1)	Inhibition of D-[3H]-aspartate uptake (D444E mutant EAAC1)
N[C@@H](CC(=O)O)C(=O)O [L-Aspartate, L-aspartate]	720 ± 80	10.6 ± 1	9 ± 1	not observed	stimulated the anion conductance	–	–	–	–	–	–	–
O=C(O)CCC(=O)O [Succinate, succinate]	870 ± 110	–	> 6000	–	not seen	only slightly suppressed	5.1 ± 0.7	saturation was not reached	unable to induce steady-state currents	In contrast to WT	fully inhibited	much less sensitive
